Assay results: ChEMBL document CHEMBL5096209, “Structure-Activity Studies of 3,9-Diazaspiro[5.5]undecane-Based γ-Aminobutyric Acid Type A Receptor Antagonists with Immunomodulatory Effect” (J Med Chem, 2021)

Assays:
[1] = system: GABAA receptor α4β2δ (human); assay: Antagonist activity at recombinant human alpha4beta2delta GABAA receptor expressed in HEK293 Flp-In cells by FMP assay
[2] = molecular target: T1, GABA A receptor alpha-3/beta-2/gamma-2 (Homo sapiens, UniProt P18507+P34903+P47870); assay: Antagonist activity at human alpha3beta2gamma2 GABAA receptor expressed in HEKcells by FMP assay; format: cell-based, HEK
T1 sequence (P47870 whole entry): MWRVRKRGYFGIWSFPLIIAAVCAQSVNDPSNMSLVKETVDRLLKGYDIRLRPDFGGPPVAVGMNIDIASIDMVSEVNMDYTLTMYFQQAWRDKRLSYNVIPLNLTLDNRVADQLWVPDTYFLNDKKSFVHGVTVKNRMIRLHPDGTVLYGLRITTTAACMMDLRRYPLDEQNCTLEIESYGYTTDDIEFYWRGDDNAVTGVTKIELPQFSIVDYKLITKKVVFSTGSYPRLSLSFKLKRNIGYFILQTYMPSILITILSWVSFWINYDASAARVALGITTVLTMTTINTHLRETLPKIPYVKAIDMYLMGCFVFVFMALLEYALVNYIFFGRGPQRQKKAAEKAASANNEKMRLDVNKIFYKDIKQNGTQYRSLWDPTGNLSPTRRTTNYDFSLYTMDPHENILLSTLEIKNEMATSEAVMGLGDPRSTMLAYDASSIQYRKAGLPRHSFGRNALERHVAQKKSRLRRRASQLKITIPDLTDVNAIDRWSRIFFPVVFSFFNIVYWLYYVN
T1 sequence (P18507 whole entry): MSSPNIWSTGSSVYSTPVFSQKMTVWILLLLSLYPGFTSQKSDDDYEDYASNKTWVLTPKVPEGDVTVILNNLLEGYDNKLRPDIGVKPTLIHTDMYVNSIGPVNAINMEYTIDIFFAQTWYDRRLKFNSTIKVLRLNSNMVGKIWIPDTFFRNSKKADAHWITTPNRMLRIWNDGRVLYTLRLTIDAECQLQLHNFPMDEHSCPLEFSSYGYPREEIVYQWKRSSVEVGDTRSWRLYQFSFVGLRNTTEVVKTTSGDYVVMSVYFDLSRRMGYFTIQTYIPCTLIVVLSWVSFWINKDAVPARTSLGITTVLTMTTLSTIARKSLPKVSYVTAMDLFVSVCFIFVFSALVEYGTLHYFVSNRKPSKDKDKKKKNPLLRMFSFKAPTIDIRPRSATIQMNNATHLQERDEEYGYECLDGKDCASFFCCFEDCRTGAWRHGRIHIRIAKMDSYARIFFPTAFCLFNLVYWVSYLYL
T1 sequence (P34903 whole entry): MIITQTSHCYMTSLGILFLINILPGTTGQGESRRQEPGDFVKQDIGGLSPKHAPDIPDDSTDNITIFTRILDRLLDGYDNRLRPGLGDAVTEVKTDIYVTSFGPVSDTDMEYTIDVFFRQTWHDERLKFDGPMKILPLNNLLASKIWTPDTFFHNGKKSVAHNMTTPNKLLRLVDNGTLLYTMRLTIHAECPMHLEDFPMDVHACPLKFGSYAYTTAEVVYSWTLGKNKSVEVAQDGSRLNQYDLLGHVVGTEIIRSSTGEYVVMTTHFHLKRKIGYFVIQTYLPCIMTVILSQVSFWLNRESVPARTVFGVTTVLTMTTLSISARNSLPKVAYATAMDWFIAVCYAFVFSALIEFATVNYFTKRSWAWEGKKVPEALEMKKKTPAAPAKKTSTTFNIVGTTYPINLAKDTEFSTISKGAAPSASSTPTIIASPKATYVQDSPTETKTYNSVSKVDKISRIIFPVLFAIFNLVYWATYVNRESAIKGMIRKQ
Procedure, shortened: (§1)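 Human αβγ2 receptors in HEK293 cells: α1β2γ2 stably expressed, other αβγ2 subtypes transiently transfected into HEK293 Flp-In background cells (α:β:γ 1:1:2). FLIPR membrane potential assay with ΔRFU baseline to peak/plateau and GABA EC80 as agonist. IC50 from a four-parameter fit, at least three independent experiments.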

[3] = molecular target: T2, GABA A receptor alpha-2/beta-2/gamma-2 (Homo sapiens, UniProt P18507+P47869+P47870); assay: Antagonist activity at human alpha2beta2gamma2 GABAA receptor expressed in HEK cells by FMP assay; format: cell-based
T2 sequence (P47870 whole entry): T1 sequence (P47870 whole entry)
T2 sequence (P18507 whole entry): T1 sequence (P18507 whole entry)
T2 sequence (P47869 whole entry): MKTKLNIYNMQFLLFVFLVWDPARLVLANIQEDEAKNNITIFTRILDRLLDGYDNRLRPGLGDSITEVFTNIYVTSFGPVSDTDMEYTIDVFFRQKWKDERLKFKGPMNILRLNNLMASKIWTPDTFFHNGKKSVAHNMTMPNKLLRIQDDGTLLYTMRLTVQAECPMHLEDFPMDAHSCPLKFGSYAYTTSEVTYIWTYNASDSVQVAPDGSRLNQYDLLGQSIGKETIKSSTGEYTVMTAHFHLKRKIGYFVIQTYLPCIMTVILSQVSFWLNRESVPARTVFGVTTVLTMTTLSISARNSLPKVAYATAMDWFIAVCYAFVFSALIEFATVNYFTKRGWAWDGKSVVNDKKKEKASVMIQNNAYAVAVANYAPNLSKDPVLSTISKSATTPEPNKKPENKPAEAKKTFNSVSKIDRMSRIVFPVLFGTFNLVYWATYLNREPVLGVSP
Procedure, shortened: as §1

[4] = molecular target: T3, GABA-A receptor; alpha-1/beta-2/gamma-2 (Homo sapiens, UniProt P14867+P18507+P47870); assay: Antagonist activity at human alpha1beta2gamma2 GABAA receptor expressed in HEK by FMP assay; format: cell-based
T3 sequence (P14867 whole entry): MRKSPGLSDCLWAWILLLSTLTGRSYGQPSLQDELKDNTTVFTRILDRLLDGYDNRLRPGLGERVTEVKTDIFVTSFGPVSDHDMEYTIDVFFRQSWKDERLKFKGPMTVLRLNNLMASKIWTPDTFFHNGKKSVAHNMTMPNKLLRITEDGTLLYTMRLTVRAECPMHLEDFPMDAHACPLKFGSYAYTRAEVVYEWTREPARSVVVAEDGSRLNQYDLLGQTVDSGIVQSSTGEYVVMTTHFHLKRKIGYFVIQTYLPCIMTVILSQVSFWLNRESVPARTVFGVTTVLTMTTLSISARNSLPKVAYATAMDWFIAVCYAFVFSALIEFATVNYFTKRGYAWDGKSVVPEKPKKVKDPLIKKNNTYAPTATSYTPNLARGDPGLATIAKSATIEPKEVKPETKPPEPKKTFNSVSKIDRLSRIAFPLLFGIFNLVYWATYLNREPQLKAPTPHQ
T3 sequence (P47870 whole entry): T1 sequence (P47870 whole entry)
T3 sequence (P18507 whole entry): T1 sequence (P18507 whole entry)
Procedure, shortened: as §1

[5] = system: GABAA receptor α4β2δ (human); assay: Antagonist activity at human alpha4beta2delta GABAA receptor expressed in HEK293 Flp-In cells by FMP assay
[6] = Homo sapiens, Flp-In-293, read-out: pIC50 (converted)

IC50 [1, 6] | IC50 ([1]; flp-in-293) | IC50 [2] | IC50 ([2]; read-out: pIC50 (converted)) | IC50 [3] | IC50 ([3]; read-out: pIC50 (converted)) | IC50 [4] | IC50 ([4]; read-out: pIC50 (converted)) | IC50 [5, 6] | IC50 ([5]; flp-in-293) | Compound
363 nM | 360 nM | 290 nM | 288 nM | 2960 nM | 2950 nM | 4960 nM | 5010 nM |  |  | CC(=O)Nc1cccc(C(=O)N2CCC3(CCNCC3)CC2)c1
 |  |  |  |  |  |  |  | 2140 nM | 2150 nM | Cc1ccc(C(=O)N2CCC3(CCNCC3)CC2)cc1
67.6 nM | 68 nM | 79 nM | 79.4 nM | 320 nM | 324 nM | 790 nM | 794 nM |  |  | O=C(Nc1cccc(C(=O)N2CCC3(CCNCC3)CC2)c1)c1cccs1
 |  |  |  |  |  |  |  | 251 nM | 250 nM | Cc1cccc(C(=O)N2CCC3(CCNCC3)CC2)c1
